Results collected from several papers.
Each line is one published result; the experiments were not run side by side.

Cc1c(P(=S)(c2ccccc2)c2ccccc2)n2ccccc2[n+]1C/C=C/c1ccccc1  tissue/plasma ratio (mouse, brain; intraperitoneal, 10 mg/kg): 0.33
CC(=C/C=C/C(C)=C/C(=O)O)/C=C1\CCCc2ccccc21  AUC(0-inf) (human, plasma; oral, 5 mg, single dose, fasted, healthy volunteers): 193 ng·h/mL
O=C1[O][Pt]2([NH][C@@H]3CCCC[C@H]3[NH]2)[O]C1=O (relative stereo)  Tmax (cynomolgus monkey, plasma; oral, 10 mg/kg): 2 h
COc1ccc(C[C@@H]2NC(=O)[C@H]([C@@H](C)O)NC(=O)[C@@H]3[C@@H]4CCN3C(=O)[C@@H]3Cc5cn(c6ccc(F)cc56)CCCCCCN(Cc5ccc(cc5)CCNC(=O)[C@]5(C)CCCN5C2=O)C(=O)CCC(=O)N[C@@H](C)C(=O)N[C@H](CNC(=O)CCCCC[N+](C)(C)C)C(=O)N[C@@H](Cc2cccc(c2)CNC(=O)CO4)C(=O)N3)cc1  AUC(0-inf) (human, plasma; oral, 200 mg, single dose, healthy volunteers): 0.556 µM·h
N=c1c2c(-c3ccccc3)c(-c3ccccc3)n(Cc3ccccc3)c2ncn1[C@H]1CC[C@H](O)CC1  Tmax (male cynomolgus monkey, plasma; oral, 1 mg/kg, single dose): ~15 h
c1cc([C@H]2CC[C@]3(CC2)OO[C@]2(O3)C3CC4CC(C3)CC2C4)ccc1OCCN1CCOCC1  AUC(0-inf) (human, plasma; oral, 400 mg, patients): 6450 ng·h/mL
N=C(N)NCCC[C@@H](NC(=O)[C@@H](N)Cc1ccccc1)C(=O)N[C@@H](Cc1ccccc1)C(=O)N[C@@H](CCCCN)C(N)=O  AUC(0-t) (human, plasma; subcutaneous, 5 mg, patients): 861 ng·h/mL
C=C(C)[C@@H]1CC[C@]2(NCCN3CCS(=O)(=O)CC3)CC[C@]3(C)[C@H](CC[C@@H]4[C@@]5(C)CC=C(C6=CC[C@@](COc7ncccc7C#N)(C(=O)O)CC6)C(C)(C)[C@@H]5CC[C@]43C)[C@@H]12  AUC(0-inf) (human, plasma; oral, 100 mg, fed): 43600 ng·h/mL
